Source: paper PMC3049920 (Journal of immunology (Baltimore, Md. : 1950), 2010)

Assays:
[1] = test system: cellular phospho-tyrosine proteins in Jurkat cells; assay: Profile of cellular phospho-tyrosine proteins in Jurkat cells; format: cell-based, human; conditions: 10 min
[2] = test system: B16 melanoma tumors; assay: B16 melanoma tumors in C57BL/6 mice; format: in vivo, mouse; conditions: 12 mg, daily, 5 d/wk, s.c.
[3] = test system: IFNγ+ cells in human peripheral blood; assay: Induction of IFNγ+ cells in human peripheral blood in vitro; format: cell-based; conditions: 20 µg/ml
In short: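 Whole heparinized blood (0.1 ml) from healthy volunteers was incubated with test agent at 37°C for 4 h. RBCs were lysed with hypotonic buffer (10 mM Tris pH 7.4, 10 mM NaCl), and the WBC pellet was washed and resuspended in RPMI 1640/10% FCS. IFNγ+ cells were quantified by human IFNγ ELISPOT (16 h culture). Values are mean ± SD of duplicates.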

[4] = test system: IFNγ+ cells in mouse splenocytes; assay: Induction of IFNγ+ cells in mouse splenocytes in vitro; format: cell-based; conditions: optimal dose 20 µg/ml
In short: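 Splenocytes came from female 129 mice, 3–5 weeks old. They were cultured 16 h in RPMI 1640/10% FCS with or without test agent in plates coated with anti-mouse IFNγ antibody. IFNγ+ cells were detected in situ by ELISPOT and counted with an automated reader. Values are mean ± SD of duplicates.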

Compound | effect on profile of cellular phospho-tyrosine proteins [1] | response of B16 tumors [2] | induction of IFNγ+ cells [3] | maximal increase of IFNγ+ cells [4]
pervanadate [pervanadate (PV)] | marked increases of multiple phosphotyrosine proteins | – | – | –
O.O.O.O.O.O.O.O.O.O=C([O-])[C@@H]1[O][Sb](=[O])([O][Sb]2(=[O])[O][C@H]([C@H](O)CO)[C@H](O)[C@H](C(=O)[O-])[O]2)[O][C@H]([C@H](O)CO)[C@@H]1O.[Na+].[Na+].[Na+] (stereo partly shown) [SSG, sodium stibogluconate] | – | not responsive | ~ 2 fold | ~ 3 fold
